Experimental data as given in paper PMC4201344 (ACS Chemical Biology, 2014).
Positions count from the first letter of the chain named. Entries after “also recorded” stand apart in the source; their conditions may differ.

Legend:
[1] = test system: GluClβ with α signal peptide, T6′S, Y156TAG F2–Phe; assay: two-electrode voltage clamp, Xenopus laevis oocytes, nonsense suppression; format: cell-based, C. elegans; settings: glutamate
GluClα T2′A = settings: otherwise glutamate-insensitive channel; cited from earlier work
[2] = test system: GluClβ with α signal sequence, T6’S, Y206 F2-Phe (3,5-F2–Phe); assay: two-electrode voltage clamp, Xenopus laevis oocytes, nonsense suppression; format: cell-based, C. elegans; settings: glutamate; no plateau at 100 mM
Outline: (§1)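 Site-specific TAG codon, read by 74mer THG73 tRNA ligated to dCA-acylated amino acid; NVOC removed by 5 min xenon-lamp irradiation just before injection. Oocytes coinjected with 37.5 ng mRNA plus ~1 μg/μL tRNA at 48 and 24 h pre-recording; unacylated 76mer tRNA served as read-through control.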

GluClβ T6′S, Y156A = GluClβ T6′S, Y156A (Caenorhabditis elegans, UniProt Q17328, T283S/Y182A); assay: two-electrode voltage clamp, Xenopus laevis oocytes; format: cell-based, C. elegans; settings: glutamate
Outline: (§2)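 C. elegans GluClβ (mammalian codon-optimised) in pGEMhe, mutated by QuikChange; T7 mRNA. […] Voltage clamp at −60 mV in Ca-free ND96, pH 7.5. […] Peak currents taken from baseline, normalised, averaged per concentration, and fit to Hill equation (EC50, nH).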

[3] = test system: GluClβ with α signal peptide, T6′S, Y156TAG F3–Phe; assay: two-electrode voltage clamp, Xenopus laevis oocytes, nonsense suppression; format: cell-based, C. elegans; settings: glutamate
GluClβ T6′S, R59E = GluClβ T6′S, R59E (Caenorhabditis elegans, UniProt Q17328, R85E/T283S); assay: two-electrode voltage clamp, Xenopus laevis oocytes; format: cell-based, C. elegans; settings: glutamate
Outline: as §2

GluClβ A2′S = target: T1, GluClβ A2′S (Caenorhabditis elegans, UniProt Q17328, A279S); assay: two-electrode voltage clamp, Xenopus laevis oocytes; format: cell-based, C. elegans; settings: glutamate
T1 sequence (Q17328 23-434 A279S): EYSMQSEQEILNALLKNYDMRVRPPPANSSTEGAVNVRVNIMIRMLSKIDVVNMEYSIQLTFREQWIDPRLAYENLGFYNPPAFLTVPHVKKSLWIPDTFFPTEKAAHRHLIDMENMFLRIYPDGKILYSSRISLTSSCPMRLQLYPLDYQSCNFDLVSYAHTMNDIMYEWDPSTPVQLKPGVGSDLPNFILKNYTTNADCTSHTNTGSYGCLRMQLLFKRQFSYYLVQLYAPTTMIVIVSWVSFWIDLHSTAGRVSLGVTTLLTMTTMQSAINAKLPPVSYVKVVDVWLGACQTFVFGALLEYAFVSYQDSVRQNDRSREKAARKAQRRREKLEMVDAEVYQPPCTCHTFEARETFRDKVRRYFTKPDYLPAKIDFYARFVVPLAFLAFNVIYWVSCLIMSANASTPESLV

GluClβ A20′T = target: T2, GluClβ A20′T (Caenorhabditis elegans, UniProt Q17328, A297T); assay: as above; format: cell-based, C. elegans; settings: glutamate
T2 sequence (Q17328 23-434 A297T): T1 sequence (Q17328 23-434 A279S) with S257A, A275T

[4] = test system: GluClβ homomeric receptor, wild type; assay: as above; format: cell-based, C. elegans; settings: high expressing mutants of GluClβ
[5] = target: GluClβ homomeric receptor, wild type (Caenorhabditis elegans, UniProt Q17328); assay: as above; format: cell-based, C. elegans; settings: glutamate
[6] = target: T3, GluClβ with α signal peptide, T6′S, Y156TAG Phe (Caenorhabditis elegans, UniProt Q17328, T283S/Y182F); assay: two-electrode voltage clamp, Xenopus laevis oocytes, nonsense suppression; format: cell-based, C. elegans; settings: glutamate
T3 sequence (Q17328 23-434 Y182F/T283S): T1 sequence (Q17328 23-434 A279S) with Y160F, S257A, T261S
Outline: as §1

GluClβ T10′S = target: T4, GluClβ T10′S (Caenorhabditis elegans, UniProt Q17328, T287S); assay: two-electrode voltage clamp, Xenopus laevis oocytes; format: cell-based, C. elegans; settings: glutamate
T4 sequence (Q17328 23-434 T287S): T1 sequence (Q17328 23-434 A279S) with S257A, T265S

GluClβ T6′S, R59E, sequence (Q17328 23-434 R85E/T283S): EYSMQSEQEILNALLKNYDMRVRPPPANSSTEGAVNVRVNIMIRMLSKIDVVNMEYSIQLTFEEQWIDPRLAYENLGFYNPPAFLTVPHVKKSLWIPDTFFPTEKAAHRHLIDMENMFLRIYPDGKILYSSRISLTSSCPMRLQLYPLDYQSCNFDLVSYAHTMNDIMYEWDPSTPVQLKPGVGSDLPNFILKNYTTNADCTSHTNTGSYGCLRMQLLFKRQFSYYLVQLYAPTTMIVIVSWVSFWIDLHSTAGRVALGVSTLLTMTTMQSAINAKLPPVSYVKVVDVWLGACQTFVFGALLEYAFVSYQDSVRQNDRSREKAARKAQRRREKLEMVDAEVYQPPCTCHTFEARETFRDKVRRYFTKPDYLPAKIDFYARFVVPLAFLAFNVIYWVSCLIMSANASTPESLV
GluClβ T6′S, Y156A, sequence (Q17328 23-434 Y182A/T283S): as the sequence (Q17328 23-434 R85E/T283S) above, with E63R, Y160A counted along it
GluClβ homomeric receptor, wild type (Caenorhabditis elegans, UniProt Q17328), sequence (Q17328 23-434): as the sequence (Q17328 23-434 R85E/T283S) above, with E63R, S261T counted along it

EC50 [1]: 49 ± 3 mM
EC50 [2]: > 100 mM
EC50 (GluClβ T6′S, Y156A): no response
EC50 [3]: 65 ± 5 mM
EC50 (GluClβ A2′S): 0.63 ± 0.01 mM
Hill (GluClβ A2′S): 2.0 ± 0.1
Imax (GluClβ A2′S): 0.6–6 μA
EC50 (GluClβ A20′T): 0.11 ± 0.02 mM
Hill (GluClβ A20′T): 1.7 ± 0.1
Imax (GluClβ A20′T): 0.5–48 μA
Hill [5]: 2.5 ± 0.2
EC50 [6]: 17 ± 1 mM
Hill [6]: 1.7 ± 0.1
Imax [6]: 1–4 μA
EC50 (GluClβ T10′S): 0.011 ± 0.001 mM
Hill (GluClβ T10′S): 2.5 ± 0.1
Imax (GluClβ T10′S): 0.3–4 μA
SMILES: N[C@@H](CCC(=O)O)C(=O)O [glutamate]
Hill [1]: 1.8 ± 0.1
Imax [1]: 0.2–4 μA
glutamate sensitivity (GluClα T2′A): restore glutamate sensitivity
Hill [3]: 1.7 ± 0.1
Imax [3]: 0.3–2 μA
EC50 (GluClβ T6′S, R59E): nonfunctional; also recorded: no response
concentration at which rapid desensitization occurs [4]: greater than 100 mM
